Reference: ChEMBL document CHEMBL1137848, “Discovery of isoxazolinone antibacterial agents. Nitrogen as a replacement for the stereogenic center found in oxazolidinone antibacterials” (2004)
Values after ≈ are worked out from the molar mass of the structure shown.

What was measured:
Format in all cases: functional
Enterococcus faecalis [1] = assay: Minimum inhibitory concentration against Enterococcus faecalis (strain A20688) in absence of calf serum
Summary of the method: (§1)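 Broth microdilution MIC per NCCLS method in Mueller-Hinton broth without serum. Final inoculum approximately 5·10⁵ CFU/well in microtiter plates, incubated 35 °C for 18 h in ambient air.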

Staphylococcus aureus [2] = assay: Minimum inhibitory concentration against Staphylococcus aureus (strain A15090) in absence of calf serum; summary of the method: as §1
Enterococcus faecalis [3] = assay: Minimum inhibitory concentration against Enterococcus faecalis (strain A20688) in presence of 50% calf serum
Summary of the method: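 Broth microdilution MIC per NCCLS method in Mueller-Hinton broth supplemented with 50% calf serum. Final inoculum approximately 5·10⁵ CFU/well, incubated 35 °C for 18 h in ambient air.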

Staphylococcus aureus [4] = assay: Minimum inhibitory concentration against Staphylococcus aureus (strain A15090) in presence of 50% calf serum
Summary of the method: (§2)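 Microbroth dilution MIC following the NCCLS method, with 50% calf serum added. Mueller-Hinton broth, inoculum approximately 5·10⁵ CFU/well, incubated at 35 °C for 18 h in ambient air.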

Staphylococcus aureus [5] = assay: Minimum inhibitory concentration against methicillin resistant Staphylococcus aureus (strain A27223) in presence of 50% calf serum; summary of the method: as §2
Haemophilus influenzae = assay: Minimum inhibitory concentration against Haemophilus influenzae (strain A20191) in absence of calf serum
Summary of the method: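 MIC by NCCLS microbroth dilution in Haemophilus test medium broth without serum. Inoculum approximately 5·10⁵ CFU/well in microtiter plates, incubated at 35 °C for 18 h in ambient air.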

Staphylococcus aureus [6] = assay: Minimum inhibitory concentration against methicillin resistant Staphylococcus aureus (strain A27223) in absence of calf serum
Summary of the method: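 Microbroth dilution MIC following the NCCLS method, no serum added. Mueller-Hinton broth, inoculum approximately 5·10⁵ CFU/well, incubated at 35 °C for 18 h in ambient air.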

| SMILES | MIC (Enterococcus faecalis [1]) | MIC (Staphylococcus aureus [2]) | MIC (Enterococcus faecalis [3]) | MIC (Staphylococcus aureus [4]) | MIC (Staphylococcus aureus [5]) | MIC (Haemophilus influenzae) | MIC (Staphylococcus aureus [6]) |
| --- | --- | --- | --- | --- | --- | --- | --- |
| COc1cccc(-c2cn(CNC(C)=O)oc2=O)c1 | 32 µg/mL (≈ 122 µM) | 32 µg/mL (≈ 122 µM) | > 64 µg/mL | 64 µg/mL | > 64 µg/mL | > 64 µg/mL | 16 µg/mL (≈ 61 µM) |
| CC(=O)NCn1cc(-c2ccc3c(c2)OCO3)c(=O)o1 | 1 µg/mL (≈ 3.62 µM) | 2 µg/mL (≈ 7.24 µM) | 8 µg/mL | 4 µg/mL | 4 µg/mL | 16 µg/mL (≈ 57.9 µM) | 1 µg/mL (≈ 3.62 µM) |
| CC(=O)NCn1cc(-c2cccc(Cl)c2)c(=O)o1 | 16 µg/mL (≈ 60 µM) | 8 µg/mL (≈ 30 µM) | > 64 µg/mL | > 64 µg/mL | 16 µg/mL | 32 µg/mL (≈ 120 µM) | 4 µg/mL (≈ 15 µM) |
| CC(=O)NCn1cc(-c2cc(C(F)(F)F)cc(C(F)(F)F)c2)c(=O)o1 | > 128 µg/mL | > 128 µg/mL |  |  |  | > 64 µg/mL |  |
| Oc1oncc1-c1ccc(-c2ccccc2)cc1 | > 128 µg/mL | > 128 µg/mL | > 64 µg/mL | > 64 µg/mL |  | > 64 µg/mL |  |
| CC(=O)NCn1cc(-c2cc(F)cc(F)c2)c(=O)o1 | 32 µg/mL (≈ 119 µM) | 8 µg/mL (≈ 29.8 µM) |  |  |  | > 64 µg/mL | 8 µg/mL (≈ 29.8 µM) |
| NC(=O)Cn1cc(-c2ccccc2)c(=O)o1 | > 128 µg/mL |  |  |  |  | > 64 µg/mL |  |
| COc1ccc(-c2cn(CNC(C)=O)oc2=O)cc1 | 2 µg/mL (≈ 7.63 µM) | 2 µg/mL (≈ 7.63 µM) | 8 µg/mL | 4 µg/mL | 4 µg/mL | 16 µg/mL (≈ 61 µM) | 1 µg/mL (≈ 3.81 µM) |
| CC(=O)NCn1cc(-c2ccc(-c3ccccc3)cc2)c(=O)o1 | 4 µg/mL (≈ 13 µM) | 4 µg/mL (≈ 13 µM) | 64 µg/mL | > 64 µg/mL | 64 µg/mL | 16 µg/mL (≈ 51.9 µM) | 1 µg/mL (≈ 3.24 µM) |
| CSc1ccc(-c2cnoc2O)cc1 | > 128 µg/mL | > 128 µg/mL | > 64 µg/mL | > 64 µg/mL |  | > 64 µg/mL |  |
| CSc1ccc(-c2cn(CNC(C)=O)oc2=O)cc1 | 1 µg/mL (≈ 3.59 µM) | 2 µg/mL (≈ 7.19 µM) | 16 µg/mL | 16 µg/mL | 8 µg/mL | 8 µg/mL (≈ 28.7 µM) | 1 µg/mL (≈ 3.59 µM) |
| COc1ccc(-c2cnoc2O)cc1 | > 128 µg/mL | > 128 µg/mL | > 64 µg/mL | > 64 µg/mL |  | > 64 µg/mL |  |
| CC(=O)NCn1cc(-c2ccc(F)c(F)c2)c(=O)o1 | > 128 µg/mL | 128 µg/mL (≈ 477 µM) | > 64 µg/mL | > 64 µg/mL |  | > 64 µg/mL | > 128 µg/mL |
| CC(=O)NCn1cc(-c2ccc(Cl)cc2)c(=O)o1 | 8 µg/mL (≈ 30 µM) | 8 µg/mL (≈ 30 µM) |  |  |  | 32 µg/mL (≈ 120 µM) | 4 µg/mL (≈ 15 µM) |
| CC(=O)NCn1cc(-c2ccccc2)c(=O)o1 | 16 µg/mL (≈ 68.9 µM) | 8 µg/mL (≈ 34.4 µM) | 16 µg/mL | 16 µg/mL | 8 µg/mL | 8 µg/mL (≈ 34.4 µM) | 4 µg/mL (≈ 17.2 µM) |
| CC(=O)NCn1cc(-c2cccc(F)c2)c(=O)o1 | 16 µg/mL (≈ 63.9 µM) | 8 µg/mL (≈ 32 µM) |  |  |  | > 64 µg/mL | 4 µg/mL (≈ 16 µM) |
| CC(=O)NCn1cc(-c2ccc(F)cc2)c(=O)o1 | > 128 µg/mL | > 128 µg/mL | > 64 µg/mL | > 64 µg/mL |  | 32 µg/mL (≈ 128 µM) |  |
| CC(=O)NCn1cc(-c2ccc(Br)cc2)c(=O)o1 | 8 µg/mL (≈ 25.7 µM) | 4 µg/mL (≈ 12.9 µM) | > 64 µg/mL | > 64 µg/mL |  | 8 µg/mL (≈ 25.7 µM) | 2 µg/mL (≈ 6.43 µM) |
| CC(=O)NCn1cc(-c2cccc(C(F)(F)F)c2)c(=O)o1 | 64 µg/mL (≈ 213 µM) | 32 µg/mL (≈ 107 µM) | > 64 µg/mL | 64 µg/mL | 64 µg/mL | > 64 µg/mL | 16 µg/mL (≈ 53.3 µM) |
| CC(=O)NCn1cc(-c2cccc(C)c2)c(=O)o1 | 32 µg/mL (≈ 130 µM) | 8 µg/mL (≈ 32.5 µM) |  |  |  | > 64 µg/mL | 4 µg/mL (≈ 16.2 µM) |
| CC(=O)NCn1cc(-c2ccc(C(C)C)cc2)c(=O)o1 | 2 µg/mL (≈ 7.29 µM) | 1 µg/mL (≈ 3.65 µM) | 8 µg/mL | 4 µg/mL |  |  |  |
| Oc1oncc1-c1ccc2c(c1)OCO2 | > 128 µg/mL | > 128 µg/mL | > 64 µg/mL | > 64 µg/mL |  | > 64 µg/mL |  |
| COc1cc(OC)cc(-c2cn(CNC(C)=O)oc2=O)c1 | > 128 µg/mL | > 128 µg/mL |  |  |  | 64 µg/mL (≈ 219 µM) |  |
| COc1ccc(-c2cn(CNC(C)=O)oc2=O)cc1OC | > 128 µg/mL | 128 µg/mL (≈ 438 µM) | > 64 µg/mL | > 64 µg/mL |  | > 64 µg/mL | 64 µg/mL (≈ 219 µM) |
| CC(=O)NC[C@H]1CN(c2ccc(N3CCOCC3)c(F)c2)C(=O)O1 [LINEZOLID] | 0.5 µg/mL (≈ 1.48 µM) | 1 µg/mL (≈ 2.96 µM) | 0.5 µg/mL | 1 µg/mL | 1 µg/mL | 8 µg/mL (≈ 23.7 µM) | 1 µg/mL (≈ 2.96 µM) |
